In the library only some 2.1% were active in any assay of this set; here they are far more common.
LMP1 NFkB inh – Epstein-Barr LMP1 NF-kappaB reporter inhibition. inhibition, % at 12.5 µM. LMP1-induced NF-kappaB luciferase reporter cells, luminescence. hit rate 0.69% among 350,000; in the data active means inhibition above about 41%;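 further: 0% = neutral control wells and 100% = reference inhibitor control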
Shn3 3UTR inh – Schnurri-3 reporter inhibition in Clone20 osteoblasts. AID 588674. Clone20 osteoblast Shn3 3'UTR firefly luciferase, 24 h. hit rate 0.52% among 360,000. inhibition, % at 12.5 µM;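 active means mean inhibition of at least 75% with every replicate also reaching 75%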;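 further: 0% = median of neutral control wells and 100% = pilot-screen positive control compound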
FN deposit inh – fibronectin deposition inhibition; AID 743247; inhibition, % at 12.6 µM; AH1F fibroblasts, Alexa488-fibronectin deposition fluorescence, overnight; hit rate 0.086% among 350,000;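 active means mean inhibition across replicates of 30% or more, regardless of how many single replicates reach that level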;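 further: positive control wells lacked labelled fibronectin entirely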
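Test system: AH1F fibroblast monolayer depositing Alexa488-labelled fibronectin into matrix. Input: 10000 cells per well. Technique: fluorescence, ex 485 nm, em 525 nm. Buffer or medium: DMEM plus 2% serum, read in PBS. Timing: 1 h cell adhesion before compound, then overnight fibronectin incubation. Compound: single dose, pinned. Read-out basis: inhibition from reduced deposited-fibronectin fluorescence.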
EWS-Fli block – inhibitors of EWS/Fli oncoprotein transcriptional activity | A673 NR0B1-luciferase reporter, viability-normalised | inhibition, % at 12.6 µM | hit rate 0.67% among 350,000 | AID 651661;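 active means mean inhibition of at least 50% after viability correction, with every replicate also passing that limit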;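 further: firefly luciferase signal divided by Alamar Blue viability fluorescence both relative to DMSO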
aSyn UTR inh – 5' untranslated region of α-synuclein, MLPCN primary screen | hit rate 0.82% among 300,000 | inhibition, % (tested at 7.5 µM) | alpha-synuclein 5'UTR reporter, inhibitor activity; in the data active means inhibition above about 60%;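 further: H4 neuroglioblastoma cells stably carrying SNCA 5'UTR luciferase fusion; 0% = DMSO wells and 100% = positive control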
PAX8 inh HTS – lowers PAX8-driven luciferase in RMG-I cells. RMG-I TPO-luciferase reporter, SteadyGlo, 24 h. AID 652154. hit rate 1.2% among 360,000. inhibition, % at 12.6 µM;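 active means mean replicate inhibition at least 60% with every replicate also reaching 60%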;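 further: luciferase light reporting Pax8 driven TPO promoter activity; plate controls were median of neutral control wells for no effect and mitoxantrone controls for full effect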
Active calls of the source: *.

Results for COc1ccc(NC(=O)C(=O)N/N=C\c2ccc(CNC(=O)C(=O)Nc3ccc(C)c(C)c3)o2)c(OC)c1 ?
aSyn UTR inh: 88.4*

How did Cc1ccc2nc(-c3ccccc3)cn2c1 do in these assays?
LMP1 NFkB inh: 72.5*; Shn3 3UTR inh: 84.1; aSyn UTR inh: 120.4*

How did O=C(C[C@@H]1CC[C@H](NS(=O)(=O)c2ccc(F)cc2)[C@@H](CO)O1)N1CCc2ccccc2C1 do in these assays?
EWS-Fli block: 4.6; PAX8 inh HTS: -1.9

How did CC(C)CC#Cc1ccc2c(c1)O[C@@H](CN(C)Cc1cccc(F)c1)[C@H](C)CN([C@@H](C)CO)S2(=O)=O do in these assays?
FN deposit inh: 25.7; EWS-Fli block: 20.6

How did Cc1ccc(N2C(=O)c3ccccc3C2Nc2cccnc2)nc1 (stereo unspecified) do in these assays?
LMP1 NFkB inh: 81.4*; Shn3 3UTR inh: -4.5; FN deposit inh: -7.2; EWS-Fli block: -21.3; aSyn UTR inh: -20.3; PAX8 inh HTS: -63.9

What do the screens show for `CN(CC(=O)Nc1ccccc1Cl)C(=O)c1cccc(S(=O)(=O)N2CCN(c3ccccc3)CC2)c1`?
LMP1 NFkB inh: 21.8; Shn3 3UTR inh: 87.4*; EWS-Fli block: 16.9; PAX8 inh HTS: 18.1

What do the screens show for `COCCn1c(SCC(=O)N2CCc3ccccc32)nc2c(c1=O)SC(C)C2` (stereo unspecified)?
LMP1 NFkB inh: 88.5*; Shn3 3UTR inh: 0.8; FN deposit inh: 1.8; EWS-Fli block: 10.0; aSyn UTR inh: 26.8; PAX8 inh HTS: 0.8

What do the screens show for `Cc1nc(-c2ccc(O)c(O)c2)cs1`?
LMP1 NFkB inh: -4.8; Shn3 3UTR inh: 35.4; aSyn UTR inh: -49.5

Results for COc1ccc(NC(=O)Nc2ccc3c(c2)[C@@H]2C[C@@H](CC(=O)NCC(F)(F)F)O[C@@H](CO)[C@@H]2O3)cc1 ?
FN deposit inh: -3.6; EWS-Fli block: -3.3; PAX8 inh HTS: 13.1

What do the screens show for `Cc1ccc(Cn2c(O)c(N=NC(=S)Nc3ccccc3F)c3ccccc32)cc1`?
LMP1 NFkB inh: 26.2; Shn3 3UTR inh: 33.9; FN deposit inh: 7.6; EWS-Fli block: 44.3; aSyn UTR inh: 71.4*; PAX8 inh HTS: 32.3

How did CC1(C)Cc2c(c(N3CCOCC3)nc3sc4c(NCc5ccco5)nnnc4c23)CS1 do in these assays?
LMP1 NFkB inh: -5.6; Shn3 3UTR inh: 1.8; aSyn UTR inh: 46.6

What do the screens show for `CC(=O)NC(c1ccc(Cl)cc1)c1ccc2cccnc2c1O` (stereo unspecified)?
LMP1 NFkB inh: 62.9*; Shn3 3UTR inh: 87.3*; FN deposit inh: -7.5; EWS-Fli block: 43.6; PAX8 inh HTS: 94.9*

Results for COc1ccc(S(=O)(=O)N2CCCCN3[C@H](CO)[C@@H](c4ccc(C#CC5CC5)cc4)[C@@H]3C2)cc1 ?
EWS-Fli block: 2.0; PAX8 inh HTS: -20.3

What do the screens show for `C[C@@H]1CN([C@@H](C)CO)C(=O)Cc2cc(NC(=O)Nc3ccc(C(F)(F)F)cc3)ccc2O[C@H]1CN(C)S(=O)(=O)c1cn(C)cn1`?
FN deposit inh: -2.0; EWS-Fli block: 5.4; PAX8 inh HTS: 14.9

Results for CC(C)C#Cc1cnc2c(c1)C(=O)N([C@H](C)CO)C[C@H](C)[C@@H](CN(C)C(=O)CCN1CCCCC1)O2 ?
FN deposit inh: 4.2; EWS-Fli block: -9.2

How did CC(=O)c1ccc(N2CCN(S(=O)(=O)c3ccc4c(c3)CC(C)N4C(=O)C3CC3)CC2)cc1 (stereo unspecified) do in these assays?
LMP1 NFkB inh: 32.5; Shn3 3UTR inh: 88.1*; FN deposit inh: -15.5; EWS-Fli block: 4.6; aSyn UTR inh: 14.6; PAX8 inh HTS: 19.8

What do the screens show for `C[C@H](CO)N1C[C@H](C)[C@H](CN(C)S(=O)(=O)c2cccs2)Oc2ccc(NC(=O)Cc3cn(C)c4ccccc34)cc2CC1=O`?
FN deposit inh: 1.2; EWS-Fli block: -1.7; PAX8 inh HTS: -13.8

Results for C=C1CC2(CC(c3ccccc3)OC(c3ccccc3)C2)OC1=O (stereo unspecified) ?
LMP1 NFkB inh: -2.6; Shn3 3UTR inh: 97.1*; FN deposit inh: 11.1; EWS-Fli block: 48.3; PAX8 inh HTS: 0.4

Results for C=CCn1c(O)c(N=NC(=S)Nc2ccccc2F)c2cc(S(=O)(=O)N3CCOCC3)ccc21 ?
LMP1 NFkB inh: 51.9*; Shn3 3UTR inh: inconclusive; FN deposit inh: -7.6; EWS-Fli block: 34.9; aSyn UTR inh: 77.9*; PAX8 inh HTS: 49.1

How did Fc1cccc(/C=N/Nc2nncc3ccccc23)c1 do in these assays?
LMP1 NFkB inh: -9.1; Shn3 3UTR inh: 3.5; FN deposit inh: -1.0; EWS-Fli block: 21.6; aSyn UTR inh: -12.8; PAX8 inh HTS: -28.7

How did COCCn1c(SCC(=O)N2CCCc3ccccc32)nc2c(c1=O)SC(C)C2 (stereo unspecified) do in these assays?
LMP1 NFkB inh: -13.3; Shn3 3UTR inh: 1.1; FN deposit inh: -1.5; EWS-Fli block: 8.8; aSyn UTR inh: 7.0; PAX8 inh HTS: 22.9

Results for COC(=O)C[C@@H]1CC[C@@H](NC(=O)Nc2ccc(C(F)(F)F)cc2)[C@H](CO)O1 ?
FN deposit inh: 2.6; EWS-Fli block: -31.9; PAX8 inh HTS: 16.0

What do the screens show for `Cc1nc2cc(-c3ccc(Cl)cc3)nn2c(C)c1CCC(=O)NCc1ccco1`?
LMP1 NFkB inh: 5.8; Shn3 3UTR inh: 59.1; FN deposit inh: -3.0; EWS-Fli block: 56.9*; aSyn UTR inh: 55.8; PAX8 inh HTS: -15.1

Results for O=C(Nc1ccc(C(F)(F)F)cc1)N1C[C@@H]2N[C@H](C1)C2c1ccc(-c2ccccc2)cc1 (stereo partly specified) ?
FN deposit inh: -9.5; EWS-Fli block: -9.2; PAX8 inh HTS: 107.7*

How did CC1(C(=O)O)CCCN1C(=O)c1ccccc1OC(F)(F)F (stereo unspecified) do in these assays?
Shn3 3UTR inh: 0.9; FN deposit inh: 1.2; EWS-Fli block: -12.4; PAX8 inh HTS: 72.7*

What do the screens show for `Cc1ccccc1-c1ccc([C@@H]2[C@H](CO)N3CCCCN(C(=O)Nc4cccc(F)c4)C[C@@H]23)cc1`?
EWS-Fli block: 61.4*; PAX8 inh HTS: 107.9*

What do the screens show for `Cn1c(N2CCOCC2)c(/C=N/OC(=O)c2ccc(F)cc2)c2ccccc21`?
LMP1 NFkB inh: 3.3; Shn3 3UTR inh: 1.1; FN deposit inh: 0.0; aSyn UTR inh: 72.7*

Results for O=C(NCc1ccncc1)c1cccc(S(=O)(=O)NCc2ccccc2)c1 ?
LMP1 NFkB inh: 3.0; Shn3 3UTR inh: 14.7; EWS-Fli block: -1.3; aSyn UTR inh: -7.9; PAX8 inh HTS: 3.3

How did COCC(=O)Nc1ccc2c(c1)OC[C@H](C)N(Cc1ccccc1OC)C[C@H](C)[C@@H](OC)CN(C)C2=O do in these assays?
FN deposit inh: -2.5; EWS-Fli block: 3.6

Compound activity from PubChem BioAssay.
